From ChEMBL document CHEMBL2407028, “Discovery of novel oxazolidinedione derivatives as potent and selective mineralocorticoid receptor antagonists” (Bioorg Med Chem Lett, 2013)

What was measured:
[1] = tested on: Rattus norvegicus; assay: Dose normalized AUC in rat at 1 mg/kg, po; assay type: ADME, organism-based; design: dose 1 mg/kg, route oral; details: in vivo
Procedure, shortened: (§1)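 Rats dosed at 1 mg/kg iv (n = 2) or 1 mg/kg po (n = 3), formulated at 1 mg/mL in PEG 200:water (70:30). Blood concentrations measured by LC/MS/MS after protein precipitation with acetonitrile.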

[2] = molecular target: T1, Mineralocorticoid receptor (Homo sapiens, UniProt P08235); assay: Antagonist activity at human mineralocorticoid receptor assessed as inhibition of binding to coactivator peptide by NH Pro assay
T1 sequence (P08235 whole entry): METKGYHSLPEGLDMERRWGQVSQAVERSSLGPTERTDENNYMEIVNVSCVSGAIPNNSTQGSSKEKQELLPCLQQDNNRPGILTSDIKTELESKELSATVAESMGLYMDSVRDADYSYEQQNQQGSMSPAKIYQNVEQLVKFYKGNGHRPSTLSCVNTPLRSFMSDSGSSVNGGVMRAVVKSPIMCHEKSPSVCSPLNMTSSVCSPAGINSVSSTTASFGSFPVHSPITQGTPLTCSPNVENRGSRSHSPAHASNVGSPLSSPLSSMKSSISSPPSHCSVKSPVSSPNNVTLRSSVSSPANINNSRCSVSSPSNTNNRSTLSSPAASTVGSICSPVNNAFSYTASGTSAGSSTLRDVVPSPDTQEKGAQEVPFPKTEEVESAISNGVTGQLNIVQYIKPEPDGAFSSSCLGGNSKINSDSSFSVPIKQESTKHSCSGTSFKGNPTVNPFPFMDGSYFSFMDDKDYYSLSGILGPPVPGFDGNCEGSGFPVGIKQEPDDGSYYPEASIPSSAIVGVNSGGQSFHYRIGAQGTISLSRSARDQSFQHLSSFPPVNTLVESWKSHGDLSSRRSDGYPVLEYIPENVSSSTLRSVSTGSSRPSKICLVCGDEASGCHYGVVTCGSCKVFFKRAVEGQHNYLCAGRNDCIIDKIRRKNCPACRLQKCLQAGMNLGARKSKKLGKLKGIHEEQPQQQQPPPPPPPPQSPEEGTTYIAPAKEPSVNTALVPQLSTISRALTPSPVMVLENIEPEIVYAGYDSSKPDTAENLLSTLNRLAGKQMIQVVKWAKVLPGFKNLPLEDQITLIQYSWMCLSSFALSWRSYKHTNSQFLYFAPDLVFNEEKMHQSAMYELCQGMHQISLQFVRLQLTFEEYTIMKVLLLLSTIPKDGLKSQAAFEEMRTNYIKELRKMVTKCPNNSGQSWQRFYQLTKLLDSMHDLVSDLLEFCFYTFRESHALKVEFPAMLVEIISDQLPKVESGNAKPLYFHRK

[3] = molecular target: T2, Estrogen receptor beta (Homo sapiens, UniProt Q92731); assay: Agonist activity at estrogen receptor beta (unknown origin) by NH Pro assay
[4] = Cmax in rat at 1 mg/kg, iv and 1 mg/lg, po; assay type: ADME, organism-based; design: dose 1 mg/kg, route oral; details: in vivo; procedure, shortened: as §1
[5] = Half life in rat at 1 mg/kg, iv and 1 mg/lg, po; assay type: ADME, organism-based; design: dose 1 mg/kg, route oral; details: in vivo; procedure, shortened: as §1
[6] = molecular target: T2, Estrogen receptor beta; assay: Antagonist activity at estrogen receptor beta (unknown origin) by NH Pro assay
[7] = tested on: Rattus norvegicus; assay: Volume of distribution at steady state in rat at 1 mg/kg, iv and 1 mg/lg, po; assay type: ADME, organism-based; design: dose 1 mg/kg, route oral; details: in vivo; procedure, shortened: as §1
[8] = molecular target: T3, Androgen receptor (Homo sapiens, UniProt P10275); assay: Agonist activity at androgen receptor (unknown origin) by NH Pro assay
T3 sequence (P10275 whole entry): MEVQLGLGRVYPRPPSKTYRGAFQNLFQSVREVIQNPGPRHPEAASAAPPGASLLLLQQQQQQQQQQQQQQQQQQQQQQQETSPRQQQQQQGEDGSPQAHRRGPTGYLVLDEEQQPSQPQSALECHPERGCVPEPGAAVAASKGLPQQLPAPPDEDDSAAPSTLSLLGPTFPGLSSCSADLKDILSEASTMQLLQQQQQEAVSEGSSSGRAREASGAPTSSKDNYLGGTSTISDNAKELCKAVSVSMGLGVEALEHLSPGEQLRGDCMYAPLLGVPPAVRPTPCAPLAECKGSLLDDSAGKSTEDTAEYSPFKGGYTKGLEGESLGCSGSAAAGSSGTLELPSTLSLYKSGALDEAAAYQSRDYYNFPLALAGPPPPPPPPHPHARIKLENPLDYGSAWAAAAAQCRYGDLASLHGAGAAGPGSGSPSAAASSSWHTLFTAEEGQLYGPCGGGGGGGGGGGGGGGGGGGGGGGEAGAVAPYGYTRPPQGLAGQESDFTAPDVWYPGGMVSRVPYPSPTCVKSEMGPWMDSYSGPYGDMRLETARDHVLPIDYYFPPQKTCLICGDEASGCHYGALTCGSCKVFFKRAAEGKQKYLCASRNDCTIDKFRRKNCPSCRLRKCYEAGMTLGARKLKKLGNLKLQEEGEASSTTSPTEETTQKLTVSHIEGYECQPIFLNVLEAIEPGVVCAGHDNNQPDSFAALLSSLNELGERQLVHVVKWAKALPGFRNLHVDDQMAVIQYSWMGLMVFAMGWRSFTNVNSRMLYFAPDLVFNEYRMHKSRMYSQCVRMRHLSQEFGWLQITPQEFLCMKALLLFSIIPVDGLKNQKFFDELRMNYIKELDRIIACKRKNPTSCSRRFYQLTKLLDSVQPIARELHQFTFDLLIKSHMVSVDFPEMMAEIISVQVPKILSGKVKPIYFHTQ

[9] = molecular target: T4, Estrogen receptor (Homo sapiens, UniProt P03372); assay: Agonist activity at estrogen receptor alpha (unknown origin) by NH Pro assay
T4 sequence (P03372 whole entry): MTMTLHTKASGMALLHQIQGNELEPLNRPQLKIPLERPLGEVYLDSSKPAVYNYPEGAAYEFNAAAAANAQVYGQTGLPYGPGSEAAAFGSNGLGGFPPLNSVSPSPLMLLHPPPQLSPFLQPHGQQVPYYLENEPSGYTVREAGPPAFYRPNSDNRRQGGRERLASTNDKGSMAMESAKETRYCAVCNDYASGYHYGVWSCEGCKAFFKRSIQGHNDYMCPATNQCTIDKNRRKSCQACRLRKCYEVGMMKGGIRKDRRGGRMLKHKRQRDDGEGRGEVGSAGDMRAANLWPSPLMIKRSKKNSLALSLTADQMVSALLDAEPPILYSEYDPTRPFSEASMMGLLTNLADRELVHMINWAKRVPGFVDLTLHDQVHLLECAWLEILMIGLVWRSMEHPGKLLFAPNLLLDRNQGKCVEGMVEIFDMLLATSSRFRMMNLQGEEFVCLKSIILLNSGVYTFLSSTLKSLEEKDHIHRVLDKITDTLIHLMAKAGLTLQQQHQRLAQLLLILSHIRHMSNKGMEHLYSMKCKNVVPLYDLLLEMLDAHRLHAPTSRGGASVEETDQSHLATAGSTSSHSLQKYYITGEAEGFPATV

T2 sequence (Q92731 whole entry): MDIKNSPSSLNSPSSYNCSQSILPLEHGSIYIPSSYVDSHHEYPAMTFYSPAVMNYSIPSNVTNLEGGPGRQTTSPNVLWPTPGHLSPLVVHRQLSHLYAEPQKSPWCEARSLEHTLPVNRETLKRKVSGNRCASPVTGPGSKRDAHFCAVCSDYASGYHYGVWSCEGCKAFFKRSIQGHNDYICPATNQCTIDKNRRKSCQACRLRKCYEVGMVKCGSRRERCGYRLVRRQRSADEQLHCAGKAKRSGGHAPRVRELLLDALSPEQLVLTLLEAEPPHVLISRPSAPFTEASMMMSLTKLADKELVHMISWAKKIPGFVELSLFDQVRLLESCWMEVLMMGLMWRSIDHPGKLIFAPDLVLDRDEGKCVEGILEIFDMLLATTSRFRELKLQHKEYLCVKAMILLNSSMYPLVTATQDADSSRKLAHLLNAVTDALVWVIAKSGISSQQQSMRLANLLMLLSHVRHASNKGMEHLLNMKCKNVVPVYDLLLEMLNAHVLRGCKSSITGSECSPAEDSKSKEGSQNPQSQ

SMILES | AUC/dose [1] | IC50 [2] | EC50 [3] | Cmax [4] | half-life [5] | IC50 [6] | Vdss [7] | EC50 [8] | EC50 [9]
COc1cc(CNC(=O)[C@@]2(Cc3ccccc3)OC(=O)N([C@@H]3CCc4ccccc43)C2=O)cc(OC)c1 | 0.24 µM·kg·h/mg | 0.033 µM | > 20 µM | 98 nM | 2.5 h | 15 µM | 4.7 L/kg | > 20 µM | > 20 µM
C[C@H](c1ccc(F)cc1)N1C(=O)O[C@](Cc2ccc(F)cc2)(C(=O)NCc2ccc(Cl)c(Cl)c2)C1=O | 0.24 µM·kg·h/mg | 0.18 µM | > 20 µM | 120 nM | 2.3 h | 15 µM | 7.9 L/kg | > 20 µM | > 20 µM
